Assay [1] has as its system MCF7. The experiment in a line: Antitumor activity against human MCF7 cells assessed as inhibition of cell proliferation after 48 hrs by MTT assay. In kind it is functional, cell-based. To be noted: MCF7, 48 h. In outline:
(§1)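 Cells grown to log phase in RPMI 1640 with 10% FBS, seeded at 2×10^4 cells/mL and preincubated 24 h at 37 °C, 5% CO2. Compounds at preset concentrations added (6 wells), celecoxib as positive reference, 48 h exposure. MTT (2.5 mg/mL in PBS) for 4 h, then SDS/isobutanol/HCl extraction overnight at 37 °C. OD read at 570 nm. Triplicate wells per concentration, at least three independent runs.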
(Tetrazolium dyes change colour on reduction, which living cells bring about.)

Assay [2] deals with RAW264.7. The experiment in a line: Inhibition of LPS-induced COX-2 expression in mouse RAW264.7 cells at >0.5 uM treated for 15 mins before LPS challenge measured after 18 hrs by Western blot analysis. In kind it is functional, cell-based. In outline:
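RAW 264.7 cells (5×10^5) incubated 24 h in 12-well plates. Compound pretreatment at 0.5, 1.0 or 1.5 µM for 15 min, then LPS 1 µg/mL for 18 h. Cells lysed in lysis buffer. COX-2 protein detected by Western immunoblot.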
On the technique in general: Immunoblotting shows a protein as a band on a membrane.

Assay [3] relates to B16-F10. As to the kind of experiment: Antitumor activity against mouse B16F10 cells assessed as inhibition of cell proliferation after 48 hrs by MTT assay. In kind it is functional, cell-based. To be noted: B16-F10, 48 h. In outline: as §1
Assay [4] has as its system A549. The experiment in a line: Antitumor activity against human A549 cells assessed as inhibition of cell proliferation after 48 hrs by MTT assay. In kind it is functional, cell-based. To be noted: A549, 48 h. In outline: as §1
In assay [5] the target is T1, Prostaglandin G/H synthase 2 (Homo sapiens, UniProt P35354).
T1 sequence (P35354 whole entry): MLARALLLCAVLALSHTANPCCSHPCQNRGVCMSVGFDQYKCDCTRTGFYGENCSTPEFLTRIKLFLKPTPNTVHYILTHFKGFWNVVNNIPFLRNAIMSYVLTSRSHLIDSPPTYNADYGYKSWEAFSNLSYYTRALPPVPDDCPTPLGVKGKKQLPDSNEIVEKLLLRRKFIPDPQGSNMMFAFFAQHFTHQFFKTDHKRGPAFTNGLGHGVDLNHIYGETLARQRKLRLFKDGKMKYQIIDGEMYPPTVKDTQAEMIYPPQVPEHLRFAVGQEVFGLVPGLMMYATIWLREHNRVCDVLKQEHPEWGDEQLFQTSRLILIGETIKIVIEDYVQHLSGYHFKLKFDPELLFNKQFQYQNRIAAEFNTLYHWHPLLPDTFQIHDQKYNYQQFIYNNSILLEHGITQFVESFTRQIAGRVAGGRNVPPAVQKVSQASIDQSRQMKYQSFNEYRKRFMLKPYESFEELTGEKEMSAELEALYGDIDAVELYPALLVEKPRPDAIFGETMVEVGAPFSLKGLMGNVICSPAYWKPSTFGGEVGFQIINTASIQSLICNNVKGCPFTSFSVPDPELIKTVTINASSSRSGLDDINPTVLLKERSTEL
The experiment in a line: Inhibition of COX-2 (unknown origin) by chemiluminescence assay.

The target of assay [6] is T2, Prostaglandin G/H synthase 2 (Mus musculus, UniProt Q05769).
T2 sequence (Q05769 whole entry): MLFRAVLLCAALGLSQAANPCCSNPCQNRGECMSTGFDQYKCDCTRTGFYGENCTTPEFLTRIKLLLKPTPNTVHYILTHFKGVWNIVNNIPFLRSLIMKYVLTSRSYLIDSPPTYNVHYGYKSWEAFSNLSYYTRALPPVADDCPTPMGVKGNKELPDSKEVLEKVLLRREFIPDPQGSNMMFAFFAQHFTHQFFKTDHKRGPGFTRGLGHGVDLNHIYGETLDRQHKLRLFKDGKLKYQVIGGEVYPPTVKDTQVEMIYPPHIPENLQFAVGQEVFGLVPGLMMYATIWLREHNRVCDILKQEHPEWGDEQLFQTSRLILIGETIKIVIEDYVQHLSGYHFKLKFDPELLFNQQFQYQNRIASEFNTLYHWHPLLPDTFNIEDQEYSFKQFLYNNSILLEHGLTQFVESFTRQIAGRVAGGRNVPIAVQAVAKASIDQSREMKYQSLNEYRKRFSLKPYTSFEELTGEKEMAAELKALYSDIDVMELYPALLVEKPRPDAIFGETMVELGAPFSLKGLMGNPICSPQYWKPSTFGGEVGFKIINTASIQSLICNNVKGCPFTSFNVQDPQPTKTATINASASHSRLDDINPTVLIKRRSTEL
As to the kind of experiment: Inhibition of COX-2 in mouse RAW264.7 cells assessed as decrease in LPS-induced PGE2 production. It is filed as cell-based.

Assay [7] addresses Prostaglandin G/H synthase 1 (Homo sapiens, UniProt P23219). The experiment in a line: Inhibition of COX-1 (unknown origin) by chemiluminescence assay.

This is an account of results in ChEMBL document CHEMBL2331353, “Synthesis and biological evaluation of some novel resveratrol amide derivatives as potential anti-tumor agents” (Eur J Med Chem, 2013).

Activity calls are given as the source filed them. The rule behind the calls is not given here. Bounds are passed on as bounds.

The term IC50 denotes the concentration that inhibits the measured activity by half.

Sequence of Prostaglandin G/H synthase 1 (P23219 whole entry): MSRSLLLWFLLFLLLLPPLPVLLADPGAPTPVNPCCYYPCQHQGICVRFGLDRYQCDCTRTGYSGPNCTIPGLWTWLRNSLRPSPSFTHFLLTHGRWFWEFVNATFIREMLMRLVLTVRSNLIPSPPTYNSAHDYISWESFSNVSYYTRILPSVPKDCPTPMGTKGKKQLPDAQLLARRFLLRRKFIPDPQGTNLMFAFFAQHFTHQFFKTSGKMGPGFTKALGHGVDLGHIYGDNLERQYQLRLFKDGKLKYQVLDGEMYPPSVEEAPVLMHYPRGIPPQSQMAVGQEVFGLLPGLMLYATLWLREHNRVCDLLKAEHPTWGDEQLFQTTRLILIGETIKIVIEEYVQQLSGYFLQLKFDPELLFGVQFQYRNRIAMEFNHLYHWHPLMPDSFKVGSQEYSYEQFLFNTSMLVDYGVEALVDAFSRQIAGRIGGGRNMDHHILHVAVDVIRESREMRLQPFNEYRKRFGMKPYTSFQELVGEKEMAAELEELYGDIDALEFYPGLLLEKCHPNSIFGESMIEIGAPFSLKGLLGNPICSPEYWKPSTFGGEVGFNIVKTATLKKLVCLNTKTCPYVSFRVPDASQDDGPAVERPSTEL

For `CCCCNC(=O)/C=C/c1c(/C=C/c2ccc(OC)cc2)cc(OC)cc1OC`, the IC50 in assay [1] is 1330 nM; in assay [3], 2080 nM; in assay [4] it was 1880 nM; in assay [5], 1020 nM; in assay [6], 280 nM; in assay [7], more than 50000 nM. The inhibition entry in assay [2] is “Active”.
